Source: ChEMBL document CHEMBL1143294, “Synthesis and antifungal activity of 1,2,3-triazole containing fluconazole analogues” (Bioorg Med Chem Lett, 2009)
Converted amounts (≈) assume the structure as drawn.

How the values were obtained:
A-431 [1] = assay: Cytotoxicity against human A431 cells at 1 mg/ml; assay type: cell-based
Method in brief: (§1)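 Antiproliferative assay in human hepatocellular carcinoma Hep3B and human epithelial carcinoma A431 cells. Compounds were tested across 0.001–1 mg/ml.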

[2] = Cytotoxicity against human Hep3B cells; details: hep 3b2
Aspergillus fumigatus = assay: Antimicrobial activity against Aspergillus fumigatus by broth microdilution method; assay type: functional, organism-based
Method in brief: (§2)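 Standard broth microdilution following NCCLS guidelines. MIC and IC50 values were determined.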

Candida albicans [3] = assay: Antimicrobial activity against Candida albicans by broth microdilution method; assay type: functional, organism-based; method in brief: as §2
Sporothrix schenckii = assay: Antimicrobial activity against Sporothrix schenckii by broth microdilution method; assay type: functional, organism-based; method in brief: as §2
[4] = Cytotoxicity against human Hep3B cells at 0.001 mg/ml; assay type: cell-based; details: hep 3b2; method in brief: as §1
Candida parapsilosis = assay: Antimicrobial activity against Candida parapsilosis ATCC 22019 by broth microdilution method; assay type: functional, organism-based; details: Lodderomyces parapsilosis; method in brief: as §2
[5] = test system: Trichophyton mentagrophytes; assay: Antimicrobial activity against Trichophyton mentagrophytes by broth microdilution method; assay type: functional, organism-based; method in brief: as §2
Cryptococcus neoformans = assay: Antimicrobial activity against Cryptococcus neoformans by broth microdilution method; assay type: functional, organism-based; method in brief: as §2
Candida albicans [6] = assay: Antimicrobial activity against Candida albicans infected Swiss mouse assessed as reduction of kidney fungal load at 50 mg/kg, po administered once daily for 7 days measured after 9 days; assay type: functional; set-up: scale not given: the % may be the effect or the level left
Method in brief: (§3)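 Swiss mice received an intravenous Candida albicans challenge, with five mice per group. Test agent was given orally in PEG 200 once a day for 7 days. Mice were sacrificed on day 9, and kidney fungal burden was counted as CFU/g tissue. Results are expressed as % reduction in CFU relative to the untreated control group.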

A-431 [7] = assay: Cytotoxicity against human A431 cells at 1 mg/ml
Candida albicans [8] = assay: Antimicrobial activity against Candida albicans infected Swiss mouse assessed as reduction of kidney fungal load at 25 mg/kg, po administered once daily for 7 days measured after 9 days; assay type: functional; set-up: scale not given: the % may be the effect or the level left; method in brief: as §3
[9] = Cytotoxicity against human Hep3B cells at 0.001 mg/ml; details: hep 3b2
A-431 [10] = assay: Cytotoxicity against human A431 cells at 0.001 mg/ml; assay type: cell-based; method in brief: as §1

SMILES | Activity (A-431 [1]) | Activity [2] | IC50 (Aspergillus fumigatus) [µg/mL] | MIC (Aspergillus fumigatus) [µg/mL] | IC50 (Candida albicans [3]) [µg/mL] | MIC (Candida albicans [3]) [µg/mL] | IC50 (Sporothrix schenckii) [µg/mL] | MIC (Sporothrix schenckii) [µg/mL] | Activity [4] | IC50 (Candida parapsilosis) [µg/mL] | MIC (Candida parapsilosis) [µg/mL] | IC50 [5] [µg/mL] | MIC [5] [µg/mL] | IC50 (Cryptococcus neoformans) [µg/mL] | MIC (Cryptococcus neoformans) [µg/mL] | Activity (Candida albicans [6]) [%] | Activity (A-431 [7]) | Activity (Candida albicans [8]) [%] | Activity [9] | Activity (A-431 [10])
CCCCCCc1cn(CC(O)(Cn2cncn2)c2ccc(F)cc2F)nn1 (configuration not stated) | Toxic | Non-toxic | 5 (≈ 12.8 µM) | 6.9 (≈ 17.7 µM) | 0.018 (≈ 0.0461 µM) | 0.032 (≈ 0.082 µM) | 0.043 (≈ 0.11 µM) | 0.14 (≈ 0.359 µM) | Non-toxic | 0.12 (≈ 0.307 µM) | 0.39 (≈ 0.999 µM) | 2.46 (≈ 6.3 µM) | 6.72 (≈ 17.2 µM) | < 0.01 | 0.02 (≈ 0.0512 µM) | 95 | Toxic |  |  | 
C[C@H](CCC(=O)OCc1cn(CC(O)(Cn2cncn2)c2ccc(F)cc2F)nn1)[C@H]1CC[C@H]2[C@@H]3CC[C@@H]4C[C@H](O)CC[C@]4(C)[C@H]3C[C@H](O)[C@]12C (some centres not stated) | Toxic | Non-toxic | 6.24 (≈ 8.78 µM) | > 50 | < 0.001 | < 0.001 | 0.76 (≈ 1.07 µM) | 0.84 (≈ 1.18 µM) | Non-toxic | 0.38 (≈ 0.535 µM) | 0.396 (≈ 0.557 µM) | 46.5 (≈ 65.4 µM) | > 50 | < 0.001 | 0.01 (≈ 0.0141 µM) | 38.2 | Toxic |  |  | 
CCCCCCCCn1cc(CC(O)(Cn2cncn2)c2ccc(F)cc2F)nn1 (configuration not stated) | Toxic | Non-toxic | 0.8 (≈ 1.91 µM) | 1.12 (≈ 2.68 µM) | 0.001 (≈ 0.00239 µM) | 0.002 (≈ 0.00478 µM) | 0.008 (≈ 0.0191 µM) | 0.036 (≈ 0.086 µM) | Non-toxic | 0.002 (≈ 0.00478 µM) | 0.01 (≈ 0.0239 µM) | 0.249 (≈ 0.595 µM) | 0.48 (≈ 1.15 µM) | < 0.006 | 0.002 (≈ 0.00478 µM) | 97.4 |  | 41.2 |  | 
C[C@@H]1[C@H](O)[C@@H](C)/C=C/C=C/C=C/C=C/C=C/C=C/C=C/[C@H](O[C@@H]2O[C@H](C)[C@@H](O)[C@H](N)[C@@H]2O)C[C@@H]2O[C@](O)(C[C@@H](O)C[C@@H](O)[C@H](O)CC[C@@H](O)C[C@@H](O)CC(=O)O[C@H]1C)C[C@H](O)[C@H]2C(=O)O [AMPHOTERICIN B] | Toxic |  |  | 0.5 (≈ 0.541 µM) |  | 0.12 (≈ 0.13 µM) |  | 0.12 (≈ 0.13 µM) | Non-toxic |  | 0.12 (≈ 0.13 µM) | 0.02 (≈ 0.0216 µM) | 0.12 (≈ 0.13 µM) |  | 0.06 (≈ 0.0649 µM) |  | Toxic |  | Non-toxic | 
OC(Cc1c[nH]nn1)(Cn1cncn1)c1ccc(F)cc1F (configuration not stated) |  |  | > 50 | > 50 | 2.74 (≈ 8.95 µM) | 3.16 (≈ 10.3 µM) | 4.43 (≈ 14.5 µM) | 12.4 (≈ 40.5 µM) |  | 16.8 (≈ 55 µM) | 29.1 (≈ 95 µM) | 47 (≈ 153 µM) | 49 (≈ 160 µM) | 0.69 (≈ 2.25 µM) | 3.12 (≈ 10.2 µM) |  |  |  |  | 
C[Si](C)(C)c1cn(CC(O)(Cn2cncn2)c2ccc(F)cc2F)nn1 (configuration not stated) |  |  | 43.2 (≈ 114 µM) | 49.8 (≈ 132 µM) | 3.04 (≈ 8.03 µM) | 3.26 (≈ 8.61 µM) | 3.11 (≈ 8.22 µM) | 3.16 (≈ 8.35 µM) |  | 33.1 (≈ 87.5 µM) | 44.5 (≈ 118 µM) | 8.57 (≈ 22.6 µM) | 15.6 (≈ 41.1 µM) | 1.01 (≈ 2.67 µM) | 1.56 (≈ 4.12 µM) |  |  |  |  | 
OC(Cn1cncn1)(Cn1cncn1)c1ccc(F)cc1F [FLUCONAZOLE] | Toxic |  |  | 2 (≈ 6.53 µM) |  | 0.5 (≈ 1.63 µM) |  | 2 (≈ 6.53 µM) | Non-toxic |  | 1 (≈ 3.27 µM) | 0.6 (≈ 1.96 µM) | 1 (≈ 3.27 µM) | 0.45 (≈ 1.47 µM) | 1 (≈ 3.27 µM) |  |  |  | Non-toxic | Toxic
OC(Cn1cncn1)(Cn1ccnn1)c1ccc(F)cc1F (configuration not stated) |  |  | > 50 | > 50 | 0.72 (≈ 2.35 µM) | 1.48 (≈ 4.83 µM) | 5.77 (≈ 18.8 µM) | 10.6 (≈ 34.7 µM) |  | 6.83 (≈ 22.3 µM) | 12.8 (≈ 41.9 µM) | 6.45 (≈ 21.1 µM) | 12.2 (≈ 39.7 µM) | 0.03 (≈ 0.098 µM) | 0.78 (≈ 2.55 µM) |  |  |  |  | 
CC(=O)N1CCN(c2ccc(OCC3COC(Cn4ccnc4)(c4ccc(Cl)cc4Cl)O3)cc2)CC1 (configuration not stated) [KETOCONAZOLE] | Toxic |  | 0.008 (≈ 0.0151 µM) | 2 (≈ 3.76 µM) | 0.001 (≈ 0.00188 µM) | 0.002 (≈ 0.00376 µM) | 0.026 (≈ 0.0489 µM) | 0.031 (≈ 0.0583 µM) | Non-toxic | 0.024 (≈ 0.0452 µM) | 0.031 (≈ 0.0583 µM) | 2.12 (≈ 3.99 µM) | 4 (≈ 7.53 µM) | 0.001 (≈ 0.00188 µM) | 0.001 (≈ 0.00188 µM) |  | Toxic |  | Non-toxic | 
C[C@H](CCC(=O)OCc1cn(CC(O)(Cn2cncn2)c2ccc(F)cc2F)nn1)[C@H]1CC[C@H]2[C@@H]3[C@H](O)C[C@@H]4C[C@H](O)CC[C@]4(C)[C@H]3C[C@H](O)[C@]12C (some centres not stated) | Toxic |  | 31.2 (≈ 43 µM) | > 50 | 0.35 (≈ 0.482 µM) | 0.442 (≈ 0.608 µM) | 11.3 (≈ 15.5 µM) | 12.6 (≈ 17.3 µM) | Non-toxic | 2.93 (≈ 4.03 µM) | 5.15 (≈ 7.09 µM) | 8.9 (≈ 12.2 µM) | 18.4 (≈ 25.3 µM) | 0.03 (≈ 0.0413 µM) | 0.19 (≈ 0.261 µM) |  | Toxic |  | Non-toxic | 
